Experimental data from ChEMBL document CHEMBL1151829, “Molluscicidal Phloroglucinols from the Fern Elaphoglossum piloselloides” (2009).

Experiments:
Assay type in all cases: functional
Biomphalaria peregrina [1] = assay: Molluscicidal activity against Biomphalaria peregrina assessed as mortality at 40 ppm after 24 hrs
In short: (§1)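 WHO protocol on adult snails, seven per beaker, each concentration in triplicate. Test solutions in water with MeOH ≤5% v/v; same-volume solvent controls. After 24 h exposure, snails were rinsed in dechlorinated tap water and kept 24 h to recover in dechlorinated tap water with lettuce leaves. Percent mortality was then recorded at the stated ppm.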

Biomphalaria peregrina [2] = assay: Molluscicidal activity against Biomphalaria peregrina assessed as mortality at 20 ppm after 24 hrs; in short: as §1
Biomphalaria peregrina [3] = assay: Molluscicidal activity against Biomphalaria peregrina assessed as mortality at 10 ppm after 24 hrs; in short: as §1
Biomphalaria peregrina [4] = assay: Molluscicidal activity against Biomphalaria peregrina assessed as mortality at 5 ppm after 24 hrs; in short: as §1
Biomphalaria peregrina [5] = assay: Molluscicidal activity against Biomphalaria peregrina assessed as mortality at 1 ppm after 24 hrs; in short: as §1
Biomphalaria peregrina [6] = assay: Molluscicidal activity against Biomphalaria peregrina after 24 hrs; details: for LC50: Biomphalaria peregrina, 24 h, read-out: LD50 (the source's name)
In short: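 Adult snails (seven per concentration, triplicate) exposed 24 h to test solutions in water with MeOH ≤5% v/v, per the WHO protocol. Snails were then washed and held 24 h in dechlorinated tap water with lettuce leaves before mortality was scored. Solvent-only negative control; 10 ppm CuSO₄ positive control.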

Biomphalaria peregrina [7] = assay: Molluscicidal activity against Biomphalaria peregrina assessed as mortality at 0.5 ppm after 24 hrs; in short: as §1
Biomphalaria pfeifferi = assay: Molluscicidal activity against Biomphalaria pfeifferi; details: read-out: LD50 (the source's name)
Biomphalaria alexandrina = assay: Molluscicidal activity against Biomphalaria alexandrina; details: read-out: LD50 (the source's name)
Oncomelania hupensis = assay: Molluscicidal activity against Oncomelania hupensis; details: read-out: LD50 (the source's name)

| SMILES | Activity (Biomphalaria peregrina [1]) [%] | Activity (Biomphalaria peregrina [2]) [%] | Activity (Biomphalaria peregrina [3]) [%] | Activity (Biomphalaria peregrina [4]) [%] | Activity (Biomphalaria peregrina [5]) [%] | LD90 (Biomphalaria peregrina [6]) [µM] | LC50 (Biomphalaria peregrina [6]) [µM] | Activity (Biomphalaria peregrina [7]) [%] | LD100 (Biomphalaria peregrina [6]) | LC50 (Biomphalaria pfeifferi) [µg/mL] | LC50 (Biomphalaria alexandrina) [µg/mL] | LC50 (Oncomelania hupensis) [µg/mL] |
| --- | --- | --- | --- | --- | --- | --- | --- | --- | --- | --- | --- | --- |
| CC/C=C(\OC(C)=O)C1=C(OC(C)=O)C(C)(CC=C(C)C)C(OC(C)=O)=C(Cc2c(OC)cc(OC(C)=O)c(C(=O)CCCCC)c2OC(C)=O)C1=O (stereo unspecified) | 81 | 24 | 0 | 0 | 0 | 58.4 | 40.6 | – | – | – | – | – |
| CCCC(=O)C1=C(O)C(C)(CC=C(C)C)C(O)=C(Cc2c(OC)cc(O)c(C(=O)CCC)c2O)C1=O (stereo unspecified) | – | – | – | 95 | 10 | 9 | 5.8 | 0 | – | – | – | – |
| CCCCCC(=O)c1c(O)cc(OC)c(CC2=C(O)C(C)(CC=C(C)C)C(O)=C(C(=O)CCC)C2=O)c1O (stereo unspecified) | – | – | – | 100 | 57 | 2.6 | 1.8 | 10 | <=5 ppm | – | – | – |
| CC/C=C(\OC(C)=O)C1=C(OC(C)=O)C(C)(CC=C(C)C)C(OC(C)=O)=C(Cc2c(OC)cc(OC(C)=O)c(C(=O)CCC)c2OC(C)=O)C1=O (stereo unspecified) | – | – | 43 | 5 | 0 | 20.7 | 14.9 | – | – | – | – | – |
| O=C(Nc1ccc([N+](=O)[O-])cc1Cl)c1cc(Cl)ccc1O [NICLOSAMIDE] | – | – | – | – | – | – | – | – | – | ≤ 0.5 | ≤ 0.5 | ≤ 0.5 |
